Activity calls are given as the source filed them. The calls are words filed in the database; no cut-off is given here.

These results are taken from ChEMBL document CHEMBL4732262, “Identification of two novel thiophene analogues as inducers of autophagy mediated cell death in breast cancer cells” (Bioorg Med Chem, 2021).

Assay [1] concerns MDA-MB-231. Description: Cytotoxicity against human MDA-MB-231 cells assessed as reduction in cell viability after 24 hrs by MTT assay. Type of assay: functional, cell-based. The settings on record: MDA-MB-231, 24 h. Put shortly:
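Cells seeded ~5 × 10^3 per well in 96-well plates, exposed to 0–40 µM for 24 h. MTT added at 0.5 mg/ml for 3 h, formazan dissolved in DMSO, absorbance read at 540 nm. IC50 taken from plotted curves. Duplicate wells, two independent repeats. MCF7 grown in DMEM, MDA-MB-231 in RPMI, both with 10% FBS at 37 °C and 5% CO2.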
A general note: Tetrazolium assays rely on reduction of a dye to a coloured formazan, in cell work by metabolically active cells.

Assay [2] deals with MCF7. In words: Induction of autophagy in human MCF7 cells assessed as increase in p62 degradation level after 24 hrs by Western blot analysis. The conditions noted are these: dose 1.25-5 µM. Type of assay: functional, cell-based. The procedure, abridged: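 Dose series in MCF7 cells (~5 × 10^6): 0, 1.25, 2.5 and 5 µM compound for 24 h, DMSO control. Lysates immunoblotted for p62 and LC3, GAPDH loading control, with infrared densitometry. At least two independent experiments.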

Assay [3] relates to MCF7. In words: Induction of autophagy in human MCF7 cells assessed as increase in p62 degradation at 2.5 uM after 24 hrs in presence of chloroquine by Western blot analysis. The format is functional, cell-based. Put shortly: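 MCF7 cells were given 2.5 µM compound alone or combined with 50 µM chloroquine, with DMSO control, for 24 h. Lysates were immunoblotted for p62 and LC3, with GAPDH as loading control. Band intensities were quantified by infrared imaging. At least two independent experiments.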

In assay [4] the test system is MDA-MB-231. Description: Induction of apoptosis in human MDA-MB-231 cells assessed as reduction in size of cells at 2.5 uM by phase contrast microscopic method. The conditions noted are these: time 6-24 hrs, TDE = time-dependent effect. Type of assay: functional, cell-based. The procedure, abridged:
(§1)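 ~5 × 10^4 cells in 6-well plates, either DMSO control or 2.5 µM. Morphology imaged at 0, 6, 12 and 24 h.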

For assay [5], the system named is MCF7. In words: Induction of apoptosis in human MCF7 cells assessed as morphological changes at 2.5 uM after up to 24 hrs by phase contrast microscopic method. Type of assay: functional, cell-based. The conditions noted are these: time hrs <=24. Put shortly:
as §1

For assay [6], the system named is MCF7. Description: Induction of apoptosis in human MCF7 cells assessed as change in Bcl-2 protein expression at 2.5 uM after 24 hrs by Western blot analysis. The format is functional, cell-based. Put shortly:
(§2)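 MCF7 or MDA-MB-231 cells given 2.5 µM or DMSO for 24 h, then lysed in RIPA buffer. Immunoblots probed overnight at 4 °C, followed by infrared-labelled secondary antibody for 1 h at 37 °C. Bands imaged and quantified densitometrically, with GAPDH as loading control. Representative of two independent experiments.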
For orientation: A western blot detects proteins with antibodies after separation by electrophoresis.

Assay [7] concerns MCF7. Description: Induction of apoptosis in human MCF7 cells assessed as necrotic cells at 2.5 uM after 24 hrs by annexin V-FITC/Propidium iodide staining based flow cytometric analysis (reference value: 1.22%). The format is functional.
The subject of assay [8] is MDA-MB-231. In words: Induction of apoptosis in human MDA-MB-231 cells assessed as early apoptotic cells at 2.5 uM after 24 hrs by annexin V-FITC/Propidium iodide staining based flow cytometric analysis (reference value: 1.54%). The format is functional.
The subject of assay [9] is MCF7. Description: Induction of autophagy in human MCF7 cells assessed as increase in CHOP protein expression at 2.5 uM after 24 hrs by Western blot analysis. The format is functional, cell-based. The procedure, abridged:
as §2

Assay [10] concerns MCF7. In words: Induction of autophagy in human MCF7 cells assessed as increase in DDIT3 mRNA expression at 2.5 uM after 24 hrs by PCR microarray analysis. The format is functional, cell-based. The procedure, abridged:
(§3)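 MCF7 cells given 2.5 µM or DMSO for 24 h. cDNA run on an Unfolded Protein Response RT2 Profiler PCR array. Changes computed by 2^-ΔΔCt (log2) against control, normalised to the mean of ACTB, B2M, GAPDH, HPRT1 and RPLPO.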

Assay [11] relates to MCF7. Description: Induction of apoptosis in human MCF7 cells assessed as increase in cleaved-PARP protein expression at 2.5 uM after 24 hrs in presence of chloroquine by Western blot analysis. The format is functional, cell-based. Put shortly: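 MCF7 cells given 2.5 µM alone or combined with 50 µM chloroquine for 24 h. Western blot for cleaved PARP, p62 and LC3, with GAPDH as loading control. LC3-II/I ratio by densitometry. At least two independent experiments.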

The test system of assay [12] is MCF7. In words: Induction of autophagy in human MCF7 cells assessed as increase in UVRAG mRNA expression at 2.5 uM after 24 hrs by RT-PCR analysis. Type of assay: functional, cell-based. The procedure, abridged: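 Total RNA was taken with TRIzol from MCF7 cells treated 24 h with 2.5 µM compound or DMSO, then reverse transcribed. SYBR Green qPCR ran 40 cycles of 95 °C 15 s / 60 °C 1 min. Relative expression was calculated by 2^-ΔΔCt against DMSO-treated cells, normalized to housekeeping genes (GAPDH, B2M and others). Samples run in duplicate, two independent experiments, values averaged.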

Assay [13] relates to MCF7. In words: Induction of autophagy in human MCF7 cells expressing mCherry-tagged p62 assessed as reduction in p62 expression at 2.5 uM after 24 hrs by live-cell confocal microscopic analysis. Type of assay: functional, cell-based. The procedure, abridged:
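MCF7 cells were co-transfected with GFP-LC3 and mCherry-p62 constructs. 24 h later they were exposed to 2.5 µM compound, 50 µM chloroquine or DMSO for a further 24 h. Nuclei were stained with Hoechst 33342 and cells imaged by live-cell confocal microscopy. Two independent experiments.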

Assay [14] has as its system MCF7. In words: Induction of apoptosis in human MCF7 cells assessed as increase in cleaved PARP level at 2.5 uM after r24 hrs by Western blot analysis. The format is functional, cell-based. The settings on record: time 24.0 hrs. The procedure, abridged: as §2
Assay [15] deals with MCF7. In words: Induction of autophagy in human MCF7 cells assessed as increase in IRE1 mRNA expression at 2.5 uM after 24 hrs by PCR microarray analysis. The format is functional, cell-based. The procedure, abridged: as §3
The subject of assay [16] is MCF7. Description: Induction of apoptosis in human MCF7cells assessed as reduction in number of cells at 2.5 uM by phase contrast microscopic method. The format is functional, cell-based. The settings on record: time 6-24 hrs, TDE = time-dependent effect. Put shortly:
as §1

In assay [17] the test system is MCF7. In words: Induction of autophagy in human MCF7 cells assessed as increase in PPP1R15A mRNA expression at 2.5 uM after 24 hrs by PCR microarray analysis. Type of assay: functional, cell-based. Put shortly: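 MCF7 cells (~10 × 10^6) were treated with 2.5 µM compound or DMSO for 24 h. Total RNA was converted to cDNA and run on an Unfolded Protein Response RT2 Profiler PCR array. Log2 fold change was computed by 2^-ΔΔCt against control cells, normalized to the mean of ACTB, B2M, GAPDH, HPRT1 and RPLPO.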

Assay [18] concerns MDA-MB-231. Description: Induction of apoptosis in human MDA-MB-231 cells assessed as late apoptotic cells at 2.5 uM after 24 hrs by annexin V-FITC/Propidium iodide staining based flow cytometric analysis (reference value: 0.08%). Type of assay: functional. (In flow cytometry, cells or beads pass a laser one at a time.)
For assay [19], the system named is MCF7. Description: Induction of autophagy in human MCF7 cells assessed as increase in ATF4 protein expression at 2.5 uM after 24 hrs by Western blot analysis. The format is functional, cell-based. The procedure, abridged: as §2
Assay [20] has as its system MCF7. Description: Induction of autophagy in human MCF7 cells assessed as increase in BAD mRNA expression at 2.5 uM after 24 hrs by RT-PCR analysis. Type of assay: functional, cell-based. The procedure, abridged: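 MCF7 cells given 2.5 µM or DMSO for 24 h. Total RNA extracted with TRIzol and reverse-transcribed, then SYBR Green qPCR across 34 autophagy-regulatory genes (95 °C 10 min; 40 cycles of 95 °C 15 s and 60 °C 1 min). Relative expression by 2^-ΔΔCt against housekeeping genes and DMSO control, shown as log2. Two independent experiments.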

In the case of `O=C1C(=O)c2ccsc2-c2ccccc21`, the IC50 (commonly the midpoint of a concentration-inhibition curve) in [1] is 2.6 µM. The Activity entry was “Dose-dependent effect” in [2]; “Tde” in assay [4]; 37.7% in assay [7]; 11.9% in [8]; “Tde” in assay [16]; 10.9% in [18]. Moreover, the result in assay [3], in assay [6] and in [11] was inactive. For the same compound, the result in assay [5], in assay [9], in [10], in assay [12], in [13] and in assay [14] was Active. Besides, the outcome in assay [15], in assay [17], in [19] and in [20] was Active.

Turning to `O=C1C(=O)c2sccc2-c2ccccc21`, the IC50 in assay [1] amounted to 2.96 µM. Further, the Activity entry is “Dose-dependent effect” in assay [2]; “Tde” in assay [4]; 22.2% in assay [7]; 24.7% in [8]; “Tde” in assay [16]; 14.9% in assay [18]. In addition, the outcome in assay [3], in assay [6] and in assay [11] was inactive. In addition, the result in assay [5], in assay [9], in assay [10], in [12], in [13] and in [14] was Active. The result in [15], in assay [17], in assay [19] and in assay [20] was Active.
